# ChEMBL document CHEMBL1141722, “Antioxidative and thrombolytic TMP nitrone for treatment of ischemic stroke” (2008)
# The source made the active and inactive calls. The calls are words filed in the database; no cut-off is given here.
# Experiments:
# Format in all cases: functional
# [1] = Antioxidant activity assessed as inhibition of ROS-induced linoleic acid peroxidation at 1 mM after 15 mins at 100 degC by modified TBARS assay relative to control
# Summary of the method: (§1)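 Linoleic acid (1.5% in ethanol) diluted with twofold 200 mM PBS, pH 7.4, then incubated with 2.5 mM FeSO4 (0.2 mL) and test sample at 37 °C for 30 min. The reaction was stopped with 10% TCA and 0.67% TBA, then boiled 15 min. The MDA–TBA adduct in the supernatant was read at 532 nm. % inhibition = [(A−A1)/A]×100 versus control absorbance.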
# [2] = tested on: Rattus norvegicus; test: Neuroprotective effect against middle cerebral artery occlusion-induced focal cerebral ischemia in Sprague-Dawley rat assessed as reduction in infarct area at 65 mg/kg, ip administered 1 hr after MCA occlusion measured after 24 hrs of reperfusion by TTC staining relative to control; design: scale not given: the % may be the effect or the level left; conditions: route intraperitoneal
# Summary of the method: (§2)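 Female Sprague-Dawley rats (210–240 g) under chloral hydrate (400 mg/kg ip) underwent 2 h transient proximal MCA occlusion by intraluminal suture, then reperfusion. Drug or saline was given ip 1 h after occlusion. After 24 h of reperfusion, 2-mm brain slices were stained with 0.5% TTC for 30 min at 37 °C. Infarct area was expressed as % of total section area. Single-tail Student's t-test versus control.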
# [3] = tested on: Platelet; test: Inhibition of ADP-induced New Zealand rabbit platelet aggregation at 2 mM treated for 1 min prior to ADP challenge by turbidimetric method relative to control; conditions: Oryctolagus cuniculus
# Summary of the method: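 New Zealand rabbit blood was anticoagulated with 3.8% citrate (9:1), and PRP was taken by centrifugation. PRP was pre-warmed at 37 °C for 1 min, then drug was added to 2 mM final. After 1 min of stirring, ADP (10 µM) was added and the reaction ran 4 min. Maximum change in light transmission was recorded turbidimetrically and expressed as % of drug-free control.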
# [4] = Antioxidant activity assessed as inhibition of ROS-induced linoleic acid peroxidation at 2 mM after 15 mins at 100 degC by modified TBARS assay relative to control; summary of the method: as §1
# [5] = Neuroprotective effect against H202-induced Sprague-Dawley rat cortical neuron injury assessed as cell viability up to 1 mM treated 30 mins before H202 challenge measured after 24 hrs by MTT assay; conditions: Cortical neurone
# Summary of the method: (§3)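 Cortices from 1–3-day-old Sprague–Dawley rats were digested with 0.25% […] at 37 °C, and cells were plated at 9×10^4/well in DMEM/10% FBS for 24 h plus 12 h. Drugs were added 30 min before 0.5 mM H2O2, then incubated 24 h at 37 °C, 5% CO2. Viability was measured by MTT 4 h, DMSO solubilization, A570, as % of untreated/saline control. Means ± SEM of three independent experiments.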
# [6] = Neuroprotective effect against H202-induced Sprague-Dawley rat cortical neuron injury assessed as cell viability at 1 to 1000 uM treated 30 mins before H202 challenge measured after 24 hrs by MTT assay; conditions: Cortical neurone; summary of the method: as §3
# [7] = tested on: Rattus norvegicus; test: Neuroprotective effect against middle cerebral artery occlusion-induced focal cerebral ischemia in Sprague-Dawley rat assessed as reduction in infarct area at 80 mg/kg, ip administered 1 hr after MCA occlusion measured after 24 hrs of reperfusion by TTC staining relative to control; design: scale not given: the % may be the effect or the level left; conditions: route intraperitoneal; summary of the method: as §2
# [8] = Neuroprotective effect against H202-induced Sprague-Dawley rat cortical neuron injury assessed as cell viability at 1 mM treated 30 mins before H202 challenge measured after 24 hrs by MTT assay relative to control; conditions: Cortical neurone; summary of the method: as §3
# [9] = tested on: Rattus norvegicus; test: Antithrombotic activity in Sprague-Dawley rat venous thrombus model assessed as inhibition of thrombus formation at 3.25 mg/kg, iv administered 2 hrs after ligation measured after 24 hrs relative to control
# [10] = Neuroprotective effect against H202-induced Sprague-Dawley rat cortical neuron injury assessed as cell viability at 100 uM treated 30 mins before H202 challenge measured after 24 hrs by MTT assay; conditions: Cortical neurone; summary of the method: as §3
# [11] = tested on: Rattus norvegicus; test: Neuroprotective effect against middle cerebral artery occlusion-induced focal cerebral ischemia in Sprague-Dawley rat assessed as reduction in infarct area at 62 mg/kg, ip administered 1 hr after MCA occlusion measured after 24 hrs of reperfusion by TTC staining relative to control; design: scale not given: the % may be the effect or the level left; conditions: route intraperitoneal; summary of the method: as §2
# [12] = tested on: Rattus norvegicus; test: Antithrombotic activity in rat venous thrombosis model assessed as inhibition of thrombus formation at 1.2 mg/kg
# [13] = tested on: Rattus norvegicus; test: Neuroprotective effect against middle cerebral artery occlusion-induced focal cerebral ischemia in Sprague-Dawley rat assessed as reduction in infarct area at 50 mg/kg, ip administered 1 hr after MCA occlusion measured after 24 hrs of reperfusion by TTC staining relative to control; design: scale not given: the % may be the effect or the level left; conditions: route intraperitoneal; summary of the method: as §2
# [14] = tested on: Rattus norvegicus; test: Antithrombotic activity in Sprague-Dawley rat venous thrombus model assessed as inhibition of thrombus formation at 2 mg/kg, iv administered 2 hrs after ligation measured after 24 hrs relative to control
compound,measurement,setting,value
CC(C)(C)/[N+]([O-])=C/c1ccccc1,inhibition,[1],15.8%
same,Activity,[2],31.1%
same,inhibition at 2000 µM,[3],33.9%
same,inhibition,[4],25.1%
same,Activity,[5],inactive
Cc1nc(C)c(/C=[N+](\[O-])C(C)(C)C)nc1C,inhibition,[1],13.7%
same,Activity,[6],Active
same,Activity,[7],56.3%
same,Activity,[8],96%
same,inhibition at 2000 µM,[3],30%
same,inhibition,[4],40%
same,inhibition in vivo at 3.25 mg/kg,[9],57.6%
O=C1O[C@H]([C@@H](O)CO)C(O)=C1O,inhibition,[1],43.3%
same,inhibition,[4],53.2%
CC(=O)Oc1ccccc1C(=O)O [ASPIRIN],inhibition at 2000 µM,[3],24.8%
CC1=NN(c2ccccc2)C(=O)C1 [EDARAVONE],Activity,[10],Active
same,inhibition,[1],37.9%
same,Activity,[11],52.5%
same,Activity,[8],82%
same,inhibition at 2000 µM,[3],32.4%
same,inhibition,[4],43.7%
Cc1nc(C)c(C)nc1C [LIGUSTRAZINE],inhibition,[1],6.6%
same,inhibition in vivo at 1.2 mg/kg,[12],50%
same,Activity,[13],46.3%
same,inhibition in vivo at 2 mg/kg,[14],71.2%
same,inhibition at 2000 µM,[3],36.2%
same,inhibition,[4],9%
same,Activity,[5],inactive
